Laboratory results: ChEMBL document CHEMBL5252546, “Salutaxel, a Conjugate of Docetaxel and a Muramyl Dipeptide (MDP) Analogue, Acts as Multifunctional Prodrug That Inhibits Tumor Growth and Metastasis” (J Med Chem, 2018)
Calls of active or inactive are those of the source. No cut-off for these calls is given here.

Tests used:
[1] = in vivo; details: mouse, tumor, iv, 5.7 mg/kg
[2] = Toxicity in BALB/c mouse xenografted with human HCT-116 cells assessed as side effects at 5.7 mg/kg,iv administrated once per week for 3 weeks; assay type: organism-based; details: in vivo, 504 h
Outline: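 Nude BALB/c nu/nu mice received subcutaneous human tumour cells into the right flank. Dosing started at mean tumour volume of 100–120 mm3, iv once weekly for 3 weeks; the taxane arm was an equimolar control. Body weight and overt side effects were monitored. Mean ± SEM, n = 8.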

[3] = Toxicity in BALB/c mouse injected with mouse 4T1 cells assessed as body weight loss at 5.7 mg/kg,iv in presence of compound 5b administrated once per week for 4 weeks; assay type: organism-based; details: in vivo, 672 h
[4] = system: 4T1; assay: Antitumor activity against mouse 4T1 cells implanted in BALB/c mouse assessed as decrease in lung MMP2 expression level at 5.7 mg/kg,iv administrated once per week for 4 weeks in presence of MDA-205 by western blot assay; assay type: functional, organism-based
Outline: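 4T1 cells injected into mammary fat pads of BALB/c mice. Saline vehicle or test article given iv once weekly for 4 weeks. Spleen, lung and tumor lysates immunoblotted for MMP2/MMP9 with β-actin as loading control. Bands averaged over five mice per group, representative of two independent experiments.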

[5] = system: 4T1; assay: Antitumor activity against mouse 4T1 cells implanted in BALB/c mouse assessed as decrease in serum MMP9 level at 20 mg/kg,iv administrated once per week for 4 weeks by ELISA; assay type: functional, organism-based
Outline: (§1)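 4T1 fat-pad model in BALB/c mice, iv 5–20 mg/kg once weekly for 4 weeks, with vehicle and naive groups; serum MMP9, TIMP-1, IL-6 and S100A9 measured by mouse ELISA kits.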

[6] = Toxicity in male Sprague-Dawley rat assessed as testicular atrophy at 2 to 8 mg/kg,iv measured upto 24 hrs; assay type: organism-based; details: in vivo, dose 2-8 mg/kg
[7] = Cmax in mouse plasma implanted with mouse 4T1 cells at 10 mg/kg,iv measured upto 72 hrs; assay type: ADME, organism-based; design: dose 10 mg/kg, time < 72 hrs, route iv
Outline: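 BALB/c mice carried 4T1 cells implanted in the mammary fat pad and received a single iv dose of 10 mg/kg. Parent drug and released docetaxel were assayed in plasma and tumor tissue up to 72 h. Parameters came from noncompartmental analysis, n = 6, mean ± SD.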

[8] = Stability in human hepatocyte assessed as compound remaining at 3 uM incubated upto 120 mins; assay type: ADME, cell-based; details: hepatocytes, 2 h
[9] = Cmax in male Beagle dog at 4 mg/kg,iv measured upto 24 hrs; assay type: ADME, organism-based, Canis lupus familiaris; design: time < 24 hrs, dose 4 mg/kg, route iv; details: in vivo
Outline: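 Beagle dogs were given a single iv infusion at 1, 2 or 4 mg/kg. Plasma parent drug and released docetaxel were followed over time. Cmax, Tmax, AUC, MRT, t1/2, CL and Vss were reported by sex and for all dogs combined.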

[10] = Drug excretion in rat bile at 4 mg/kg,iv measured upto 48 hrs; assay type: ADME, organism-based; details: read-out: Drug excretion
Outline: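 Rats were dosed iv. Bile was collected from 0 to 48 h, and cumulative excretion of the unchanged prototype was expressed as a percentage of the dose.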

[11] = Volume of distribution at steady state in male rat at 2 mg/kg,iv measured upto 24 hrs; assay type: ADME, organism-based; details: in vivo, read-out: Vdss
[12] = Toxicity in BALB/c mouse xenografted with human MDA-MB-231 cells assessed as side effects at 10 mg/kg,iv administrated once per week for 3 weeks; assay type: organism-based; details: in vivo, 504 h
[13] = Tmax in rat at 8 mg/kg,iv measured upto 24 hrs; assay type: ADME, organism-based; details: in vivo
[14] = Drug metabolism in rat urine assessed as metabolite MDA-205 formation at 4 mg/kg,iv measured after 24 hrs; assay type: ADME, organism-based; details: in vivo
[15] = Tmax in male Beagle dog at 4 mg/kg,iv measured upto 24 hrs; assay type: ADME, organism-based, Canis lupus familiaris; details: in vivo
[16] = system: 4T1; assay: Antitumor activity against mouse 4T1 cells implanted in BALB/c mouse assessed as decrease in serum MMP9 level at 10 mg/kg,iv administrated once per week for 4 weeks by ELISA; assay type: functional, organism-based
Outline: as §1

[17] = Drug metabolism in monkey hepatocytes assessed as docetaxel metabolite formation at 20 uM incubated for 180 mins; assay type: ADME, cell-based, Macaca mulatta, Hepatocyte; details: rhesus monkey, 3 h
[18] = Drug distribution in rat kidney at 4 mg/kg,iv measured by 0.25 hrs; assay type: ADME, organism-based; details: in vivo
Outline: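 Rats received 4 mg/kg iv. Parent drug and released docetaxel were assayed in tissues and plasma from the first sampling at 0.25 h to 24 h. The lower limit of quantitation was 200 ng/g.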

[19] = target: Cytochrome P450 2C19 (Homo sapiens, UniProt P33261); assay: Inhibition of CYP2C19 in human liver microsomes using probe substrate at 0.1 to 100 uM in presence of NADPH; assay type: ADME, Microsome; details: dose 0.1-100 µM
[20] = Toxicity in BALB/c mouse xenografted with human A549/Taxol cells assessed as side effects at 10 mg/kg,iv administrated once per week for 3 weeks; assay type: organism-based, A549/TR; details: in vivo, 504 h
[21] = MRT (0 to infinity) in rat at 8 mg/kg,iv measured upto 24 hrs; assay type: ADME, organism-based; details: in vivo
[22] = Volume of distribution at steady state in Beagle dog at 2 mg/kg,iv measured upto 24 hrs; assay type: ADME, organism-based, Canis lupus familiaris; details: in vivo, read-out: Vdss
[23] = system: NCI-H460; assay: Antiproliferative activity against human NCI-H460 cells assessed inhibition of cell growth incubated for 72 hrs by SRB assay; assay type: functional, cell-based; details: NCI-H460, 72 h
[24] = AUC (0-infinity) in Beagle dog at 2 mg/kg,iv measured upto 24 hrs; assay type: ADME, organism-based, Canis lupus familiaris; design: dose 2 mg/kg, time < 24 hrs, route iv; details: in vivo
Outline: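 Single iv dose: rats 2, 4 or 8 mg/kg by intravenous injection; Beagle dogs 1, 2 or 4 mg/kg by intravenous infusion. Plasma concentration–time data were analysed by sex and pooled. Reported parameters: Cmax, Tmax, AUC0−t, AUC0−∞, MRT0−∞, t1/2, CL, Vss, given as mean ± SD.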

[25] = Prodrug conversion in mouse tumor implanted with mouse 4T1 cells assessed as AUC (0-t) of docetaxel at 4 mg/kg,iv measured upto 72 hrs; assay type: ADME, organism-based, Neoplasm; design: time < 72 hrs, dose 4 mg/kg, route iv; details: in vivo
[26] = system: 4T1; assay: Antitumor activity against mouse 4T1 cells implanted in BALB/c mouse assessed as decrease in MMP9 mRNA expression in lung at 20 mg/kg,iv administrated qd for 2 days by qRT-PCR analysis; assay type: functional, organism-based; details: time 2.0 day
Outline: (§2)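 Day 19 after 4T1 implantation, mice randomised into five groups; iv vehicle or 20 mg/kg plus ip C12-iE-DAP (50 μg/mouse) and MDP (100 μg/mouse) once daily for 2 days; killed after 48 h; lung mRNA for MMP8, MMP9, PROK2, S100A8, S100A9 and IL-1β by qPCR; mean ± SEM.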

[27] = system: 4T1; assay: Antitumor activity against mouse 4T1 cells implanted in BALB/c mouse assessed as decrease in IL-1beta mRNA expression in lung at 20 mg/kg,iv administrated qd for 2 days by qRT-PCR analysis; assay type: functional, organism-based; details: time 2.0 day
Outline: as §2

[28] = target: Cytochrome P450 1A (Homo sapiens, UniProt P04798+P05177); assay: Inhibition of CYP1A in human liver microsomes using probe substrate at 0.1 to 100 uM in presence of NADPH; assay type: ADME, Microsome; details: dose 0.1-100 µM

Chain of Cytochrome P450 2C19 (P33261 whole entry): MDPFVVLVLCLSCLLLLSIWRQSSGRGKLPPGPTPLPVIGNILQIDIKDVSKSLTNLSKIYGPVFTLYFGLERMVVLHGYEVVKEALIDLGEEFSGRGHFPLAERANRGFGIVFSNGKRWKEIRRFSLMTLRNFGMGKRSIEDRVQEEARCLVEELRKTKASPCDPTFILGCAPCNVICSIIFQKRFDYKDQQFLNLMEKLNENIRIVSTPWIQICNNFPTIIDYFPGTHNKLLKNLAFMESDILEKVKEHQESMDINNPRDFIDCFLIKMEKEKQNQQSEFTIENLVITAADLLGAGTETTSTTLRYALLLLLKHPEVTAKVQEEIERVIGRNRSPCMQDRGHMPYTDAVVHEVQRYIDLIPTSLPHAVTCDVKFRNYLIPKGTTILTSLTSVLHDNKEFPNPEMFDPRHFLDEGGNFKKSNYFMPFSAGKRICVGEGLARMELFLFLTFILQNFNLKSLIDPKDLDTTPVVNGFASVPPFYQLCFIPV

**Q.** Which results are given for `CC(=O)O[C@@]12CO[C@@H]1C[C@H](O)[C@@]1(C)C(=O)[C@H](O)C3=C(C)[C@@H](OC(=O)[C@H](O)[C@@H](NC(=O)OC(C)(C)C)c4ccccc4)C[C@@](O)([C@@H](OC(=O)c4ccccc4)[C@H]21)C3(C)C` [DOCETAXEL ANHYDROUS]?
**A.** AUC(0-t) at 72 h [1]: 27 µM·h; Activity [2]: Non-Toxic; Activity [3]: Non-Toxic; Activity [4]: inactive

**Q.** With `CC(=O)O[C@@]12CO[C@@H]1C[C@H](O)[C@@]1(C)C(=O)[C@H](O)C3=C(C)[C@@H](OC(=O)[C@H](OC(=O)CCC(=O)NCCCC[C@H](NC(=O)CC[C@@H](NC(=O)[C@H](C)NC(=O)/C=C/c4ccc(F)cc4Cl)C(N)=O)C(=O)O)[C@@H](NC(=O)OC(C)(C)C)c4ccccc4)C[C@@](O)([C@@H](OC(=O)c4ccccc4)[C@H]21)C3(C)C` as the compound, how does the Activity [5] read?
**A.** Active

**Q.** And the Activity [6]?
**A.** Toxic

**Q.** What about the Cmax [7] of the same compound?
**A.** 14.7 µM

**Q.** And the Stability [8]?
**A.** Stable

**Q.** And the Cmax [9]?
**A.** 29600 ng/mL

**Q.** What about the dose excreted at 48 h [10] of the same compound?
**A.** 82.9%

**Q.** What about the Vd [11] of the same compound?
**A.** 0.076 L/kg

**Q.** What about the Activity [12] of the same compound?
**A.** Non-Toxic

**Q.** And the Tmax [13]?
**A.** 4.98 min

**Q.** And the Drug metabolism [14]?
**A.** Metabolite_Detected

**Q.** And the Tmax [15]?
**A.** 30 min

**Q.** What about the Activity [16] of the same compound?
**A.** Active

**Q.** What about the Drug metabolism [17] of the same compound?
**A.** Metabolite_Detected

**Q.** What about the Drug uptake [18] of the same compound?
**A.** Active

**Q.** What about the “inhibition (INH)” value [19] of the same compound?
**A.** Not Active

**Q.** What about the Activity [20] of the same compound?
**A.** Non-Toxic

**Q.** What about the MRT inf [21] of the same compound?
**A.** 33.1 min

**Q.** What about the Vd [22] of the same compound?
**A.** 0.083 L/kg

**Q.** What about the IC50 [23] of the same compound?
**A.** 16.3 nM

**Q.** And the AUC(0-inf) [24]?
**A.** 5950 ng·h/mL

**Q.** And the AUCt [25]?
**A.** 81 µM·h

**Q.** What about the Activity [26] of the same compound?
**A.** Active

**Q.** What about the Activity [27] of the same compound?
**A.** Active

**Q.** And the “inhibition (INH)” value [28]?
**A.** Not Active
